SKN-1 inh = blocks SKN-1 activity in C. elegans. C. elegans VP596 Pgst-4::GFP/RFP ratio, acrylamide-induced, 24 h. inhibition, % at 21.8 µM. actives 0.49% (n = 360,000). AID 624304;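 active = interference check ratio from 0.5 to 1.5 plus GFP to RFP signal ratio inhibition reaching or exceeding a fixed threshold, cut at about 30% in these data, passing the limit was not always enough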
GRK2 inh = human GRK2 inhibition via aptamer displacement; inhibition of aptamer binding, % at 10 µM; actives 0.59% (n = 330,000); AID 488847; bead flow cytometry, FAM-aptamer displacement from GRK2; P25098;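 active = inhibition of aptamer binding above 40%, roughly 3 SD of noise, on plates passing a quality check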;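 also: median bead fluorescence of bound FAM aptamer so fluorescent compounds give negative values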
Rce1 inh = blocks yeast Ras-converting enzyme; Q03530; yeast membranes, quenched prenylated peptide cleavage fluorescence; calls only; actives 0.27% (n = 290,000);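 active = fall in fluorescence gain of 50% or more versus controls, with final raw signal at or below 3038400; inconclusive = same 50% fall but final raw signal above 3038400; inactive = fall in fluorescence gain under 50%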
Rin1-Abl PPI inh = human Rin1-Abl interaction inhibition; P00519+Q13671; TR-FRET Rin1/Abl binding, biochemical; inhibition, % at 7.35 µM; actives 0.4% (n = 360,000); in the data active = inhibition above about 5%, passing the limit was not always enough
T cell HTS = T cell immune modulation candidate; 2C CD8+ T cell-vesicle binding, flow cytometry; hits give low values; AID 2052; response (vesicle binding), % at 7 µM; actives 0.068% (n = 330,000);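 active = response, share of CD8 T cells binding vesicles, and their 90th percentile fluorescence all below set limits, cut at about 80% in these data, passing the limit was not always enough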;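 also: values below 100% mean blocked vesicle binding to the CD8+ T cells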
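Test system: purified 2C TCR transgenic mouse naive CD8+ T cells. Probe or stimulus: QL9-peptide-loaded Drosophila micro-vesicles bearing Ld, ICAM-1 and B7-1. Incubation: binding step 1.5 h, 37 °C, antibody labelling 20 min, ice. Measured by: flow cytometry of vesicle-bound cells.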
Myeloid diff MLP = myeloid differentiation induction; ER-HoxA9 myeloid progenitors, lysozyme-GFP differentiation, flow cytometry; calls only at 10 µM; actives 1% (n = 360,000);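 active = normalized GFP-positive differentiation at or above the plate's own cutoff, the solvent-only control mean plus 3 SD; inconclusive = no clear call, values can overlap the other calls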;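 also: cells exposed to compound for four days before flow analysis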
Large screens that a line does not name were inactive. Compounds with a hit are over-represented: about 2.6% of the library has one in this group of screens.

CCN(CC)C(=O)CCc1nc2sc3c(c2c(=O)[nH]1)CCCC3	none (no result: T cell HTS)
COC(=O)[C@]1(C)N[C@H](CN(C)S(=O)(=O)c2ccc(OC(F)(F)F)cc2)[C@@H]2C(=O)N(C)C(=O)[C@@H]21	T cell HTS 0.0 (no result: Rce1 inh)
N#Cc1cc(Sc2ccccn2)c([N+](=O)[O-])cc1C#N	Myeloid diff MLP active
Cc1ccc2sc(NC(=O)c3cccc(N4C(=O)CCC4=O)c3)nc2c1C	SKN-1 inh 38
Cc1ccc(S(=O)(=O)NCc2cccnc2)cc1	none
COCCN1Cc2cccc(C(=O)Nc3ccc(S(=O)(=O)N4CCCCC4)cc3)c2C1=O	Myeloid diff MLP active
C#CCOCCOCCOCCNc1nc(N2CCN(C(=O)[C@H](CCCCN)n3cc([C@@H](N)CO)nn3)CC2)nc(N2CCN(C(=O)[C@H](Cc3cc4ccccc4[nH]3)n3cc([C@@H](N)CC(C)C)nn3)CC2)n1	none (no result: SKN-1 inh, Rin1-Abl PPI inh, Myeloid diff MLP)
O=C(O)Cc1sc(NC2CCCCC2)nc1-c1ccc(Cl)cc1	Myeloid diff MLP active
CC(C)(O)C#Cc1ccc(C(=O)N2CCCC(CNS(=O)(=O)c3cccs3)C2)o1 (centres undefined)	Myeloid diff MLP active
Cn1cc(CN2CCCC(C(=O)Nc3cccc(-n4cccn4)c3)C2)cn1 (centres undefined)	none
C=CCN1C(=O)C2C3CC(=O)C(c4ccccc43)C2C1=O (centres undefined)	none
CCCOC(=O)c1cc(=O)[nH]c2ccccc12	SKN-1 inh 37
CCN(CC)CCNC(=O)c1ccc(NC(=O)c2cccc(S(=O)(=O)Nc3ccc(C)cc3)c2)cc1	none
COc1ccc(C(=O)Nc2cc(C)nn2-c2cccc(F)c2)cc1	none
Cc1cc2ccccc2n1CCNC(=O)C(C)C	SKN-1 inh 53
O=C(Nc1nc2ccccc2s1)C1CCN(S(=O)(=O)c2cc([N+](=O)[O-])ccc2Cl)CC1	none
Cc1ccccc1CNC(=O)c1ccc2sc([C@H]3C[C@H](O)[C@@H](CO)O3)nc2c1	SKN-1 inh 39 (no result: GRK2 inh, Rce1 inh, T cell HTS)
O=C(CC[C@H]1O[C@@H](n2cnc3c(NC(=O)c4ccccc4)ncnc32)[C@H](O)[C@@H]1O)NCCCN1CCCC1=O	none (no result: GRK2 inh, Rce1 inh, T cell HTS)
Cc1cc(C)c(NC(=O)Cn2c(=O)c3cccn3c3ccccc32)c(C)c1	none
CC(C)CCNC(=O)NC(=O)COC(=O)/C=C/c1cnc2ccccc2n1	SKN-1 inh 37
Cc1ccc(NC(=S)NC2CCN(Cc3ccccc3)CC2)cc1	none
COc1cc2c(cc1OC)C(c1ccc(-c3ccc(Cl)cc3Cl)o1)=NCC2	none
O=C(O)C1CCCN1S(=O)(=O)c1cccc2nsnc12 (centres undefined)	none
Cc1ccc[n+](CC(=O)Nc2cc(C(F)(F)F)ccc2Cl)c1	none
O=C(Nc1nccs1)c1ccc2ccccc2c1	SKN-1 inh 43.7
O=C(Nc1ccccc1)c1ccc(-c2ccc([N+](=O)[O-])cc2)o1	none
COc1cccc(CNC(=O)C2CCCN(S(=O)(=O)c3c(C)n[nH]c3C)C2)c1 (centres undefined)	none
C=CCN1C(=O)c2ccc(C(=O)N(C)CC(=O)Nc3ccccc3Br)cc2C1=O	none
CC1CCCC(NC(=O)COC(=O)c2ccc3c(c2)OCCO3)C1C (centres undefined)	none (no result: Rce1 inh)
CC1CN(C(=O)CN2C(=O)NC3(CCCCCC3)C2=O)CC(C)O1 (centres undefined)	none
CC1CCCCC1NC(=O)CCCCn1c(=O)[nH]c2ccsc2c1=O (centres undefined)	Myeloid diff MLP active
Cc1ccc(CNC(=O)C(CC(C)C)OC(=O)c2ccco2)cc1 (centres undefined)	none
Cc1ccc(NS(=O)(=O)c2cccc(C(=O)NNC(=O)c3cccn3C)c2)c(C)c1	none
N#Cc1cccc(S(=O)(=O)NNC(=O)C23CC4CC(CC(C4)C2)C3)c1	T cell HTS 58 (no result: Rce1 inh)
O=C(NCc1ccc(Cl)cc1)C1CCN(c2nnc(N3CCCC3=O)s2)CC1	SKN-1 inh 37
CC(=O)Nc1cccc(NC(=O)c2cc3ccccc3o2)c1	none
COC(=O)c1c(NC(=S)NN2CCN(C)CC2)sc2c1CCC(C)C2 (centres undefined)	SKN-1 inh 35
O=C(NCCCN1CCOCC1)c1ccc(Cl)cc1Cl	none
CSc1ccccc1NC(=O)COc1nsnc1N1CCOCC1	Myeloid diff MLP active
NC(=O)c1cc(N)ccc1N1CCCC1	SKN-1 inh 60
O=C(CNCC1CCCO1)NCc1ccco1 (centres undefined)	Myeloid diff MLP active
Nc1cccc2nsnc12	none
c1ccc(CN2CCN(CCOCCOc3ccc4c(c3)CCC4)CC2)cc1	none
COC(=O)c1c(C)[nH]c(C)c1C(=O)c1ccccc1Cc1ccccc1	Myeloid diff MLP active
COc1cc([C@@H]2[C@H]3CNCC=C3C(C#N)=C(N)C2(C#N)C#N)ccc1OC(C)C	Myeloid diff MLP active
Brc1ccc(-c2cn3cccnc3n2)cc1	SKN-1 inh 48.1 (no result: Rce1 inh)
CC1=CCC(C(=O)O)C(C(=O)NC2CCCCC2)C1 (centres undefined)	GRK2 inh 89
O=C(Nc1ccc(F)cc1)Oc1ccccc1N1CCOCC1	Rce1 inh active
N#Cc1ccc(NC(=O)Cn2cnc(S(=O)(=O)N3CCc4ccccc43)c2)cc1	none
COc1ccc2[nH]c(C)c(CCN(Cc3cccs3)C(=S)Nc3ccc(F)cc3)c2c1	Myeloid diff MLP active
Cc1ccc(S(=O)(=O)N2C[C@@H]3CCCC[C@@H]3[C@@H](C)[C@H]2c2cn(Cc3ccccc3)c3ccccc23)cc1	Myeloid diff MLP inconclusive (no result: Rce1 inh, T cell HTS)
Cc1nc(SCc2c(F)cccc2Cl)c2c(=O)n(C)c(=O)n(C)c2n1	Myeloid diff MLP active
O=c1[nH]nc(-c2ccc(F)cc2)cc1Cc1cccs1	none
Cc1cc(C)cc(NC(=S)N2CCN(c3ncc(C(F)(F)F)cc3Cl)CC2)c1	none
Cc1cc(C)n(-c2ccc(C(=O)Oc3ccc4c(c3)OCO4)cc2)n1	SKN-1 inh 37
COCCNC(=O)CN(C(=O)CCC(=O)Nc1ccccn1)c1ccc(C)c(C)c1	none
c1ccc(-n2nc3c(ccc4cnnc43)[nH]2)cc1	SKN-1 inh 31
NS(=O)(=O)c1cccc(NC(=O)c2cccc(Oc3ccccc3)c2)c1	Myeloid diff MLP active
Cc1nn(CC(=O)NCCCc2ccccc2)c(=O)c2cccn12	none
CC(=O)c1cccc(OCC(=O)N(Cc2ccco2)c2c(N)n(Cc3ccccc3)c(=O)[nH]c2=O)c1	Myeloid diff MLP active (no result: Rce1 inh)
CCn1c(=O)cc(OCC(=O)N2CCN(c3cccc(C(F)(F)F)c3)CC2)c2ccccc21	none
Cc1cccc(-n2c(SCC(=O)Nc3ncc(Cl)cc3Cl)nc3ccccc32)c1	Myeloid diff MLP active
CN(C)c1ccc(-c2ccnc3c2CC(C)(C(=O)NCc2ccccc2)O3)cc1 (centres undefined)	Myeloid diff MLP active (no result: GRK2 inh, Rce1 inh, T cell HTS)
O=C(CCNS(=O)(=O)c1cccc(C(F)(F)F)c1)NCc1ccco1	none (no result: Rce1 inh)
Nc1ccc2c(C(F)(F)F)cc(C(F)(F)F)nc2n1	Rce1 inh active
Cc1cc(C)cc(OCc2ccc(C(=O)NN)o2)c1	Myeloid diff MLP active
O=C(NCCSCc1ccccc1)c1ccc(F)cc1	none
Cc1ccc(N=Nc2ccc(C)cc2NC(=O)Nc2ccccc2F)cc1	none
Oc1ccc(-c2nc3ccccn3c2NCc2ccco2)cc1	Rce1 inh active
COc1ccc(Cl)cc1NC(=O)C1CC(=O)N(C2CCCCC2)C1 (centres undefined)	Myeloid diff MLP active
Cc1cc2cc(CNC(=S)Nc3ccc(OC(F)(F)F)cc3)ccc2n1C	SKN-1 inh 57
